Measured values as given in ChEMBL document CHEMBL1128600, “The cholesterol derivative of a triantennary galactoside with high affinity for hepatic asialoglycoprotein receptor: a potent cholesterol lowering agent” (J Med Chem, 1995).

Assays:
Homo sapiens [1] = organism: Homo sapiens; experiment: Particle size of HDL after incubation with the compound (0.01%); format: functional
Procedure, shortened: (§1)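 Lipoproteins (LDL 1.019–1.063, HDL 1.063–1.21 ×10³ kg/m³) isolated from human serum by KBr/NaCl density-gradient ultracentrifugation. LDL (0.5 mg/mL) or HDL (2.0 mg/mL) incubated 10 min at room temperature in PBS pH 7.40 with 0–0.33% (w/v) agent. Size measured by photon correlation spectroscopy (120°, 632 nm, 72 s accumulation) and reported as mass-weighted mean ± standard error.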

Homo sapiens [2] = organism: Homo sapiens; experiment: Particle size of LDL after incubation with the compound (0.0055%); format: functional; procedure, shortened: as §1

C[C@@H]1CC[C@@]2(OC1)O[C@H]1[C@@H](O)[C@H]3[C@@H]4CC[C@H]5C[C@@H](O[C@@H]6O[C@H](CO)[C@H](O[C@@H]7O[C@H](CO)C(O)[C@H](O[C@@H]8OC[C@@H](O)[C@H](O)[C@H]8O)[C@H]7O[C@@H]7O[C@H](CO)[C@H](O)[C@H](O[C@@H]8O[C@H](CO)[C@@H](O)[C@H](O)[C@H]8O)[C@H]7O)[C@H](O)[C@H]6O)[C@H](O)C[C@]5(C)[C@H]4CC[C@]3(C)[C@H]1[C@@H]2C (some centres not stated)
Activity (Homo sapiens [1]): Increase
Activity (Homo sapiens [2]): Increase
